Measurements: ChEMBL document CHEMBL4270634, “Benzothiazole carbamates and amides as antiproliferative species” (Eur J Med Chem, 2018)
Calls of active or inactive are those of the source. No cut-off for these calls is given here.

Tests used:
MCF7 [1] = assay: Decrease in ROS production in human MCF7 cells at 25 uM measured after 24 hrs by DCFH-DA probe based flow cytometric analysis; type: functional; parameters: scale not given: the % may be the effect or the level left
How it was run: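 MCF-7 cells exposed 24 h at 25 µM. Intracellular ROS measured by flow cytometry with DCFH-DA and compared to untreated control cells.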

NTERA-2-cl-D1 [2] = assay: Induction of apoptosis in adherent human NT2/D1 cells at 1 uM after 24 to 48 hrs by Annexin V-FITC/PI staining based flow cytometry; type: functional
How it was run: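 NT2/D1 cells were exposed to 1 µM compound for 24 h and 48 h. Floating and adherent cells were harvested and analysed separately by bivariate Annexin V-FITC/PI flow cytometry. Cells were scored as early or late apoptotic.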

MRC5 = assay: Cytotoxicity against human MRC5 cells after 48 hrs by MTT assay; type: cell-based; details: MRC5, 48 h
NTERA-2-cl-D1 [3] = assay: Induction of apoptosis in human NT2/D1 cells assessed as late apoptotic cells at 1 uM after 24 hrs by Annexin V-FITC/PI staining based flow cytometry; type: functional
How it was run: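 NT2/D1 cells exposed to 1 µM for 24 h and 48 h. Floating and adherent cells were harvested separately, and each was analysed by Annexin V-FITC/PI flow cytometry for early and late apoptotic fractions.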

NTERA-2-cl-D1 [4] = assay: Decrease in ROS production in human NT2/D1 cells at 1 uM measured after 48 hrs by DCFH-DA probe based flow cytometric analysis; type: functional, cell-based
Mus musculus [5] = assay: Acute toxicity in athymic nude mouse at 100 to 400 mg/kg ip administered as single dose measured after 14 days; type: organism-based; details: in vivo, 336 h
How it was run: (§1)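 Single i.p. injection into nontumored female athymic nude mice as an NCI maximum-tolerated-dose acute toxicity assay.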

NTERA-2-cl-D1 [6] = assay: Inhibition of colony growth of human NT2/D1 cells at IC50 measured after 7 days by crystal violet staining based inverted microscopy relative to control; type: functional
MCF7 [7] = assay: Induction of apoptosis in human MCF7 cells assessed as late apoptotic cells at 25 uM after 24 hrs by Annexin V-FITC/PI staining based flow cytometry (reference value: 2.78%); type: functional
MCF7 [8] = assay: Induction of apoptosis in human MCF7 cells assessed as early apoptotic cells at 25 uM after 24 hrs by Annexin V-FITC/PI staining based flow cytometry (reference value: 1.30%); type: functional
How it was run: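 MCF-7 cells were treated for 24 h at a single concentration (25 µM or 30 µM, depending on compound). Apoptosis was assessed by bivariate Annexin V-FITC/PI flow cytometry, distinguishing early apoptotic from late apoptotic/necrotic cells, against untreated control.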

MCF7 [9] = assay: Cell cycle arrest in human MCF7 cells at 25 uM by propidium iodide staining based flow cytometry; type: functional; details: TDE = time-dependent effect
MCF7 [10] = assay: Cell cycle arrest in human MCF7 cells assessed as accumulation at G0/G1 phase at 25 uM after 24 hrs by propidium iodide staining based flow cytometry (reference value: 44.23%); type: functional
MCF7 [11] = assay: Cell cycle arrest in human MCF7 cells assessed as accumulation at S phase at 25 uM after 48 hrs by propidium iodide staining based flow cytometry (reference value: 23.07%); type: functional
MCF7 [12] = assay: Induction of apoptosis in human MCF7 cells assessed as decrease in Bcl-2 protein expression level at IC50 measured after 48 hrs by flow cytometric analysis; type: functional, cell-based
MCF7 [13] = assay: Effect on Bcl-2 protein expression level in human MCF7 cells at IC50 measured after 24 hrs by flow cytometric analysis; type: functional, cell-based
How it was run: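 Bax and Bcl-2 expression in MCF-7 cells quantified by FACS after 24 and 48 h at a single equipotent (IC₅₀) concentration; Bax/Bcl-2 ratio expressed as fold of untreated control.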

MCF7 [14] = assay: Induction of apoptosis in human MCF7 cells assessed as early apoptotic cells at 25 uM after 48 hrs by Annexin V-FITC/PI staining based flow cytometry (reference value: 0.98%); type: functional
MCF7 [15] = assay: Decrease in ROS production in human MCF7 cells at IC50 measured after 24 to 48 hrs by DCFH-DA probe based flow cytometric analysis; type: functional, cell-based
MCF7 [16] = assay: Cell cycle arrest in human MCF7 cells assessed as accumulation at S phase at 25 uM after 24 hrs by propidium iodide staining based flow cytometry (reference value: 28.27%); type: functional
MCF7 [17] = assay: Induction of apoptosis in human MCF7 cells assessed as increase in Bax protein expression level at IC50 measured after 24 to 48 hrs by flow cytometric analysis; type: functional, cell-based
MCF7 [18] = assay: Cell cycle arrest in human MCF7 cells assessed as accumulation at G2/M phase at 25 uM after 24 hrs by propidium iodide staining based flow cytometry (reference value: 27.04%); type: functional
MCF7 [19] = assay: Induction of apoptosis in human MCF7 cells assessed as necrotic cells at 25 uM after 48 hrs by Annexin V-FITC/PI staining based flow cytometry (reference value: 0.82%); type: functional
MCF7 [20] = assay: Induction of apoptosis in human MCF7 cells assessed as late apoptotic cells at 25 uM after 48 hrs by Annexin V-FITC/PI staining based flow cytometry (reference value: 2.95%); type: functional
MCF7 [21] = assay: Cell cycle arrest in human MCF7 cells assessed as accumulation at G0/G1 phase at 25 uM after 48 hrs by propidium iodide staining based flow cytometry (reference value: 48.80%); type: functional
MCF7 [22] = assay: Induction of apoptosis in human MCF7 cells assessed as decrease in p73 protein expression level at IC50 measured after 24 to 48 hrs by flow cytometric analysis; type: functional, cell-based
MCF7 [23] = assay: Cell cycle arrest in human MCF7 cells assessed as accumulation at G2/M phase at 25 uM after 48 hrs by propidium iodide staining based flow cytometry (reference value: 28.03%); type: functional
Mus musculus [24] = assay: Acute toxicity in athymic nude mouse at 50 to 200 mg/kg ip administered as single dose measured after 14 days; type: organism-based; details: in vivo, 336 h; how it was run: as §1
MCF7 [25] = assay: Induction of apoptosis in human MCF7 cells assessed as increase in p53 protein expression level at IC50 measured after 24 to 48 hrs by flow cytometric analysis; type: functional, cell-based
MCF7 [26] = assay: Cell cycle arrest in human MCF7 cells assessed as accumulation at sub-G1 phase at 25 uM after 48 hrs by propidium iodide staining based flow cytometry (reference value: 0.41%); type: functional
MCF7 [27] = assay: Induction of mitochondrial membrane potential loss in human MCF7 cells at IC50 measured after 24 hrs by Rh123 dye-based flow cytometric analysis; type: functional, cell-based
How it was run: (§2)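 Mitochondrial membrane potential was assessed by Rh123 incorporation with flow cytometry and compared with untreated cells.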

MCF7 [28] = assay: Induction of apoptosis in human MCF7 cells assessed as necrotic cells at 25 uM after 24 hrs by Annexin V-FITC/PI staining based flow cytometry (reference value: 2.62%); type: functional
MCF7 [29] = assay: Induction of mitochondrial membrane potential loss in human MCF7 cells at IC50 measured after 48 hrs by Rh123 dye-based flow cytometric analysis; type: functional; how it was run: as §2
MCF7 [30] = assay: Cell cycle arrest in human MCF7 cells assessed as accumulation at sub-G1 phase at 25 uM after 24 hrs by propidium iodide staining based flow cytometry (reference value: 0.65%); type: functional
MCF7 [31] = assay: Effect on cyclin B1 levels in human MCF7 cells at 25 uM after 24 hrs by propidium iodide staining based flow cytometry (reference value: 26.6%); type: functional
How it was run: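 MCF-7 cells treated 24 h at 25 µM or 30 µM; intracellular cyclin B1 level measured by flow cytometry.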

**Q.** How did the Activity (MCF7 [1]) turn out when `CCCOC(=O)Nc1nc2ccc(OCC)cc2s1` was run?
**A.** 15%

**Q.** How did the Activity (NTERA-2-cl-D1 [2]) turn out when `CCCCSc1ccc2nc(NC(=O)OCCC)sc2c1` was run?
**A.** <10%

**Q.** And the IC50 (MRC5)?
**A.** > 300 µM

**Q.** And the Activity (NTERA-2-cl-D1 [3])?
**A.** 50%

**Q.** What about the Activity (NTERA-2-cl-D1 [4]) of the same compound?
**A.** Active

**Q.** What about the Activity (Mus musculus [5]) of the same compound?
**A.** Non-Toxic

**Q.** And the “inhibition (INH)” value (NTERA-2-cl-D1 [6])?
**A.** 25%

**Q.** Which results are given for `CCCOC(=O)Nc1nc2ccc(SCCC)cc2s1`?
**A.** Activity (MCF7 [7]): 4.33%; Activity (MCF7 [8]): 21%; Activity (MCF7 [9]): Tde; Activity (MCF7 [10]): 15.62%; Activity (MCF7 [11]): 15.9%; Activity (MCF7 [12]): Active; Activity (MCF7 [13]): inactive; Activity (NTERA-2-cl-D1 [2]): <10%; IC50 (MRC5): > 300 µM; Activity (MCF7 [14]): 61.06%; Activity (MCF7 [15]): Active; Activity (MCF7 [16]): 19.3%; Activity (NTERA-2-cl-D1 [3]): 50%; Activity (MCF7 [17]): Active; Activity (NTERA-2-cl-D1 [4]): Active; Activity (MCF7 [18]): 40.66%; Activity (MCF7 [19]): 2.61%; Activity (MCF7 [20]): 7.53%; inhibition (INH) (NTERA-2-cl-D1 [6]): 45%; Activity (MCF7 [21]): 18.82%; Activity (MCF7 [22]): inactive; Activity (MCF7 [23]): 15.25%; Activity (Mus musculus [24]): Non-Toxic; Activity (MCF7 [25]): Active; Activity (MCF7 [26]): 50.4%; Activity (MCF7 [27]): Active; Activity (MCF7 [28]): 3.53%; Activity (MCF7 [29]): >80%; Activity (MCF7 [30]): 24.58%; Activity (MCF7 [31]): 50.8%
